Assay results: ChEMBL document CHEMBL1121487, “Fluorinated pyrimidine nucleosides. 4. Synthesis and antitumor testing of a series of 2',5'-dideoxy- and 2',3',5'-trideoxynucleosides of 5-fluorouracil” (1980)

Tests used:
[1] = Antitumor activity against sarcoma 180J infected mice was evaluated as ratio of number of survivors to the number of 8 tested animals at dose 200 mg/kg, ip; 8/8; format: functional
How it was run: (§1)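 Mice bearing sarcoma 180J were dosed intraperitoneally eight times (mg/kg per dose, ×8). Read-outs were percent reduction in tumor growth and the number of mice surviving out of the number tested at each dose level. Mouse deaths were taken as toxicity.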

Sarcoma-180 [2] = test: Percent reduction against sarcoma 180J tumor growth in mice when administered intraperitoneally at dose 200 mg/kg; format: functional, Mus musculus; conditions: route intraperitoneal
How it was run: (§2)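 Sarcoma 180J tumor model in mice, with eight intraperitoneal doses per schedule (mg/kg ip × 8). Read-out is percent reduction in tumor growth. Toxicity was tracked as the number of surviving mice out of the number tested, with group sizes of 8 to 24 mice.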

Sarcoma-180 [3] = test: Percent reduction against sarcoma 180J tumor growth in mice when administered intraperitoneally at dose 100 mg/kg; format: functional, Mus musculus; conditions: route intraperitoneal; how it was run: as §2
[4] = Antitumor activity against sarcoma 180J infected mice was evaluated as ratio of number of survivors to the number of tested animals at dose 100 mg/kg, ip; 15/16; format: functional; how it was run: as §1
[5] = Antitumor activity against sarcoma 180J infected mice was evaluated as ratio of number of survivors to the number of tested animals at dose 200 mg/kg, ip; 12/16; format: functional; how it was run: as §1
[6] = Antitumor activity against sarcoma 180J infected mice was evaluated as ratio of number of survivors to the number of tested animals at dose 40 mg/kg, ip; 17/24; format: functional; how it was run: as §1
Sarcoma-180 [7] = test: Percent reduction against sarcoma 180J tumor growth in mice when administered intraperitoneally at dose 40 mg/kg; format: functional, Mus musculus; conditions: route intraperitoneal; how it was run: as §1
[8] = (§3) Percent reduction against sarcoma 180J tumor growth in mice when administered intraperitoneally at dose 25 mg/kg; format: functional, Mus musculus; conditions: route intraperitoneal; how it was run: as §1
[9] = Antitumor activity against sarcoma 180J infected mice was evaluated as ratio of number of survivors to the number of tested animals at dose 25 mg/kg, ip; 22/22; format: functional; how it was run: as §1
[10] = Antitumor activity against sarcoma 180J infected mice was evaluated as ratio of number of survivors to the number of tested animals at dose 100 mg/kg, ip; 7/8; format: functional; how it was run: as §1
[11] = Antitumor activity against sarcoma 180J infected mice was evaluated as ratio of number of survivors to the number of tested animals at dose 200 mg/kg, ip; 8/8; format: functional; how it was run: as §1
[12] = Antitumor activity against sarcoma 180J infected mice was evaluated as ratio of number of survivors to the number of tested animals at dose 100 mg/kg, ip; 18/24; format: functional; how it was run: as §1
Sarcoma-180 [13] = test: Percent reduction against sarcoma 180J tumor growth in mice when administered intraperitoneally at dose 50 mg/kg; format: functional, Mus musculus; conditions: route intraperitoneal; how it was run: as §2
[14] = Antitumor activity against sarcoma 180J infected mice was evaluated as ratio of number of survivors to the number of tested animals at dose 12.5 mg/kg, ip; 8/8; format: functional; how it was run: as §1
Sarcoma-180 [15] = test: Percent reduction against sarcoma 180J tumor growth in mice when administered intraperitoneally at dose 12.5 mg/kg; format: functional, Mus musculus; conditions: route intraperitoneal; how it was run: as §2
[16] = Antitumor activity against sarcoma 180J infected mice was evaluated as ratio of number of survivors to the number of tested animals at dose 200 mg/kg, ip; 11/16; format: functional; how it was run: as §1
[17] = Antitumor activity against sarcoma 180J infected mice was evaluated as ratio of number of survivors to the number of tested animals at dose 50 mg/kg, ip; 16/16; format: functional; how it was run: as §1
Sarcoma-180 [18] = test: as §3; format: functional, Mus musculus; conditions: route intraperitoneal; how it was run: as §2
[19] = Antitumor activity against sarcoma 180J infected mice was evaluated as ratio of number of survivors to the number of tested animals at dose 25 mg/kg, ip; 16/16; format: functional; how it was run: as §1
[20] = Antitumor activity against sarcoma 180J infected mice was evaluated as ratio of number of survivors to the number of tested animals at dose 200 mg/kg, ip; 15/16

SMILES: C[C@H]1O[C@@H]2C[C@H]1Oc1ncc(F)c(=O)n12
- Ratio [1]: 8
- Reduction (Sarcoma-180 [2]): 28%

SMILES: O=c1[nH]c(=O)n(C2CCCO2)cc1F (stereo not drawn) [TEGAFUR]
- Reduction (Sarcoma-180 [3]): 46%
- Reduction (Sarcoma-180 [2]): 81%
- Ratio [4]: 15
- Ratio [5]: 12

SMILES: O=c1[nH]cc(F)c(=O)[nH]1 [FLUOROURACIL]
- Ratio [6]: 17
- Reduction (Sarcoma-180 [7]): 87%
- Reduction [8]: 38%
- Ratio [9]: 22

SMILES: CC1CC[C@H](n2cc(F)c(=O)[nH]c2=O)O1 (stereo partly drawn)
- Reduction (Sarcoma-180 [3]): 35%
- Reduction (Sarcoma-180 [2]): 81%
- Ratio [10]: 7
- Ratio [5]: 12

SMILES: C[C@H]1O[C@@H](n2cc(F)c(=O)[nH]c2=O)C[C@H]1O
- Ratio [11]: 8
- Reduction (Sarcoma-180 [2]): 6%

SMILES: O=c1[nH]c(=O)n([C@H]2C[C@H](O)[C@@H](CO)O2)cc1F [FLOXURIDINE]
- Reduction (Sarcoma-180 [3]): 93%
- Ratio [12]: 18
- Reduction (Sarcoma-180 [13]): 85%
- Ratio [14]: 8
- Reduction (Sarcoma-180 [15]): 26%
- Reduction (Sarcoma-180 [2]): 93%
- Ratio [16]: 11
- Ratio [17]: 16
- Reduction (Sarcoma-180 [18]): 61%
- Ratio [19]: 16

SMILES: C[C@H]1O[C@@H](n2cc(F)c(=O)[nH]c2=O)C[C@@H]1O
- Ratio [20]: 15
- Reduction (Sarcoma-180 [2]): 0%
